Source: ChEMBL document CHEMBL1681781, “Structure based design and syntheses of amino-1H-pyrazole amide derivatives as selective Raf kinase inhibitors in melanoma cells” (Bioorg Med Chem, 2011)

Experiments:
[1] = biological target: Cyclin-dependent kinase 2/cyclin E (Homo sapiens, UniProt P24941); experiment: Inhibition of CDK2/cyclin E; format: protein-complex assay
[2] = biological target: Tyrosine-protein kinase JAK3 (Homo sapiens) (UniProt P52333); experiment: inhibition of JAK3 at 10 uM
[3] = biological target: T1, Vascular endothelial growth factor receptor 2 (Homo sapiens, UniProt P35968); experiment: inhibition of KDR at 10 uM
[4] = biological target: T2, Mitogen-activated protein kinase 10 (Homo sapiens, UniProt P53779); conditions: 10 uM
T2 sequence (P53779 whole entry): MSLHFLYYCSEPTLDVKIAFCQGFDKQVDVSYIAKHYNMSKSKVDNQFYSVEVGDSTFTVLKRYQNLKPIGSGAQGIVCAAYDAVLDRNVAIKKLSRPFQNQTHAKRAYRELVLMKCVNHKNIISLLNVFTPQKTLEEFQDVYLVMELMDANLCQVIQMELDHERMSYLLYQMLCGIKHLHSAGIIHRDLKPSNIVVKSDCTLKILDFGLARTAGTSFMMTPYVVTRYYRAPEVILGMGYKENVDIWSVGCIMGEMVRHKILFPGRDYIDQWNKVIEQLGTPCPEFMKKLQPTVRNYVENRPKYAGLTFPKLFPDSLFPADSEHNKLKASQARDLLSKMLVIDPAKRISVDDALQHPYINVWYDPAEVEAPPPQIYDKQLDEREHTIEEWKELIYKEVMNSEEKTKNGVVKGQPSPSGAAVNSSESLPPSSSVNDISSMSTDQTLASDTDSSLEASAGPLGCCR

[5] = biological target: T3, Fibroblast growth factor receptor 3 (Homo sapiens, UniProt P22607); experiment: inhibition of FGFR3
[6] = biological target: T4, BDNF/NT-3 growth factors receptor (Homo sapiens, UniProt Q16620); experiment: inhibition of TRKB
[7] = biological target: T5, Macrophage-stimulating protein receptor (Homo sapiens, UniProt Q04912); experiment: inhibition of RON
T5 sequence (Q04912 25-304 limits assumed): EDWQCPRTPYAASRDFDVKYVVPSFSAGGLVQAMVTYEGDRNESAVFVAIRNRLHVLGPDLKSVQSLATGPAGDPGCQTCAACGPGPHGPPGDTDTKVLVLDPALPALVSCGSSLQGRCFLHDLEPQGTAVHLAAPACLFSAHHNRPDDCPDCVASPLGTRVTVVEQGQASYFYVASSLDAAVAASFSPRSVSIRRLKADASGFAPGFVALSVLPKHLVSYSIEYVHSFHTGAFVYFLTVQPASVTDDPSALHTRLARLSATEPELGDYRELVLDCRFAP
T5 sequence (Q04912 310-1400 limits assumed): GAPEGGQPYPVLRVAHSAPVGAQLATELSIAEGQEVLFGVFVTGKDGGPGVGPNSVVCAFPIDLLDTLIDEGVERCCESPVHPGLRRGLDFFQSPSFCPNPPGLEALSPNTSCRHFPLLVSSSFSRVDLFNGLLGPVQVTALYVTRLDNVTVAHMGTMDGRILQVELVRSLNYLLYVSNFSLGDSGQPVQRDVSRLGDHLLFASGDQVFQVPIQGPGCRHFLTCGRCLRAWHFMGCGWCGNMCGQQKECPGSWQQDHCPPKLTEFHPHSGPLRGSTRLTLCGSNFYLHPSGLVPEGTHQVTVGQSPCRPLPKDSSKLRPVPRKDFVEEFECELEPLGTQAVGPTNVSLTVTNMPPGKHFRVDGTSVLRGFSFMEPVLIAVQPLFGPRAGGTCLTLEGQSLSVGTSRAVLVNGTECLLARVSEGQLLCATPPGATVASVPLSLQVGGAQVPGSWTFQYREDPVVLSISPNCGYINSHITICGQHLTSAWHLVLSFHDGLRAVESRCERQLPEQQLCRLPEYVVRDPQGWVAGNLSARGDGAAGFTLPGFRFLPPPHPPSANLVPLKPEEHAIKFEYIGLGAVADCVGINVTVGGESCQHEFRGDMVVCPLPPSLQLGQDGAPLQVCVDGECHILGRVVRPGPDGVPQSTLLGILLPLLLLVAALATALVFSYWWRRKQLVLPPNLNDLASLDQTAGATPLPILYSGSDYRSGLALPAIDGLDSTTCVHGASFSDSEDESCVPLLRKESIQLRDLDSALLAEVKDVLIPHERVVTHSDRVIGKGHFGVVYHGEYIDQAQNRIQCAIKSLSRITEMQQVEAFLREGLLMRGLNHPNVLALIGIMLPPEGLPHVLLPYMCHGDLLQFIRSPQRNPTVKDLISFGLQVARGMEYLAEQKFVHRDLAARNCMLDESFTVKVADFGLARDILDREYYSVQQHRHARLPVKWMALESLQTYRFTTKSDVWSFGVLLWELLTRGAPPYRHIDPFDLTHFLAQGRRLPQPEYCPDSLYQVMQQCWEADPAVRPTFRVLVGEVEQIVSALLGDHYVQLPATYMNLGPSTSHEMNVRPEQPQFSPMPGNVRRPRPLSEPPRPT

[8] = biological target: T6, Ribosomal protein S6 kinase beta-1 (Homo sapiens, UniProt P23443); experiment: inhibition of p70S6K
Target sequence in this assay (P23443 whole entry): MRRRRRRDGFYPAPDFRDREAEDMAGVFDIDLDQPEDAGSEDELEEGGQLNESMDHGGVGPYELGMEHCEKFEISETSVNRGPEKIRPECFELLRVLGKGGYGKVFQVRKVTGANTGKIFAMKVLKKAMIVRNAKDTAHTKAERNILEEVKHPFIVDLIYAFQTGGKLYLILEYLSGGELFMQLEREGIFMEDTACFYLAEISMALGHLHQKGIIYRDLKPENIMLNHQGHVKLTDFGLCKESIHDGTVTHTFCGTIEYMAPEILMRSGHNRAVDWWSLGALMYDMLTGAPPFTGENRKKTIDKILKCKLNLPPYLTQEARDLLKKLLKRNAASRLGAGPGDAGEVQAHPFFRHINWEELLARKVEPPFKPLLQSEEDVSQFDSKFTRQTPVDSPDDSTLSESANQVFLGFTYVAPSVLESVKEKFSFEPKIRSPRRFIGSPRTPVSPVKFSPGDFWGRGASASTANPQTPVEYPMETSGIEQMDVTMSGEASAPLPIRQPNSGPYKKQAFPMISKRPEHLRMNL

[9] = biological target: T7, Mitogen-activated protein kinase 1 (Homo sapiens, UniProt P28482); experiment: Inhibition of ERK2
T7 sequence (P28482 whole entry): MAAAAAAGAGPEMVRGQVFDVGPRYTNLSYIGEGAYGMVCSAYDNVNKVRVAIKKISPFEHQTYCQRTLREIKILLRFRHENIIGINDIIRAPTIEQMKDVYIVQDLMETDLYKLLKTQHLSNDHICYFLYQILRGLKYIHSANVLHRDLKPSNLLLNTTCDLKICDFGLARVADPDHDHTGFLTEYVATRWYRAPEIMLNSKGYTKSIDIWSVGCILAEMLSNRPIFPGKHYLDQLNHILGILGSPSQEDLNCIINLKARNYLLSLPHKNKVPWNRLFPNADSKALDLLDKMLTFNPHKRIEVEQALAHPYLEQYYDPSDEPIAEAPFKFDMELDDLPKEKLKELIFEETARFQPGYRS

[10] = biological target: Serine/threonine-protein kinase mTOR (Homo sapiens, UniProt P42345); experiment: inhibition of mTOR at 10 uM
[11] = biological target: T8, Proto-oncogene tyrosine-protein kinase ROS (Homo sapiens, UniProt P08922); experiment: inhibition of ROS at 10 uM
[12] = biological target: T6, Ribosomal protein S6 kinase beta-1; experiment: inhibition of p70S6K at 10 uM
Target sequence in this assay (P23443 whole entry, looked up): as the sequence (P23443 whole entry) above

[13] = biological target: Receptor-type tyrosine-protein kinase FLT3 (Homo sapiens, UniProt P36888); experiment: inhibition of FLT3
[14] = biological target: T9, Tyrosine-protein kinase SYK (Homo sapiens, UniProt P43405); experiment: inhibition of SYK at 10 uM
[15] = system: RAC-alpha serine/threonine-protein kinase (Homo sapiens), P31749 [S473D]; experiment: Inhibition of AKT1 PH S473D mutant at 10 uM
[16] = biological target: T10, Mitogen-activated protein kinase 8 (Homo sapiens, UniProt P45983); experiment: inhibition of JNK1a1 at 10 uM
T10 sequence (P45983 whole entry): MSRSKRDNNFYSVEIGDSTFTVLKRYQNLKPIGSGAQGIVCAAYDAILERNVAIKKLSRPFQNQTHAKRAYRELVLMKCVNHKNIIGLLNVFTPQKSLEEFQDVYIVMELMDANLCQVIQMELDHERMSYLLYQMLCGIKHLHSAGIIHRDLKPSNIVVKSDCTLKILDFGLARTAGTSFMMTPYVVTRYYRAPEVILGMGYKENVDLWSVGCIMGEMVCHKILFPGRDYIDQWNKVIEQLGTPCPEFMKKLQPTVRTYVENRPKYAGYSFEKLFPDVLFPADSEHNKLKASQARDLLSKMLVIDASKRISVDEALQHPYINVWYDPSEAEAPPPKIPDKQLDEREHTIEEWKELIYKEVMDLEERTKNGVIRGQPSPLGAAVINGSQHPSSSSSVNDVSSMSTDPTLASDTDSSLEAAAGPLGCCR

[17] = inhibition of PKA
[18] = biological target: Focal adhesion kinase 1 (Homo sapiens) (UniProt Q05397); experiment: Inhibition of FAK at 10 uM
[19] = biological target: T2, Mitogen-activated protein kinase 10; experiment: inhibition of JNK3
[20] = inhibition of PKA at 10 uM
[21] = Antiproliferative activity against human A375P cells assessed as growth inhibition after 24 hrs by MTT assay; format: functional
Procedure, shortened: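 A375P cells kept in DMEM with 10% FBS and 1% penicillin/streptomycin at 37 °C under 5% CO2. Cells lifted with 0.05% trypsin–0.02% EDTA, seeded at 5 × 10^3 cells/well and left 24 h before dosing. Test compounds given as a 3-fold serial dilution over 12 points. Viability read by MTT reduction, absorbance at 590 nm.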

[22] = biological target: ALK tyrosine kinase receptor (Homo sapiens) (UniProt Q9UM73); conditions: 10 uM
[23] = biological target: T11, Glycogen synthase kinase-3 beta (Homo sapiens, UniProt P49841); experiment: inhibition of GSK3-beta
[24] = biological target: Insulin-like growth factor 1 receptor (Homo sapiens) (UniProt P08069); experiment: inhibition of IGF-1R at 10 uM
[25] = biological target: Cyclin-dependent kinase 1/cyclin B (Homo sapiens, UniProt P06493); experiment: Inhibition of CDK1/cyclin B; format: protein-complex assay
[26] = biological target: T8, Proto-oncogene tyrosine-protein kinase ROS; experiment: inhibition of ROS
[27] = biological target: T7, Mitogen-activated protein kinase 1; experiment: Inhibition of ERK2 at 10 uM
Aurora kinase A = Aurora kinase A (Homo sapiens, UniProt O14965); experiment: Inhibition of Aurora A kinase
[28] = system: Serine/threonine-protein kinase B-raf (Homo sapiens), P15056 [V600E]; experiment: Inhibition of b-Raf V599E mutant at 10 uM
[29] = biological target: T3, Fibroblast growth factor receptor 3; conditions: 10 uM
[30] = biological target: T4, BDNF/NT-3 growth factors receptor; experiment: inhibition of TRKB at 10 uM
[31] = biological target: T1, Vascular endothelial growth factor receptor 2; experiment: inhibition of KDR
[32] = biological target: T12, Hepatocyte growth factor receptor (Homo sapiens, UniProt P08581); conditions: 10 uM
[33] = biological target: T13, Proto-oncogene tyrosine-protein kinase Src (Homo sapiens, UniProt P12931); conditions: 10 uM
T13 sequence (P12931 2-536 limits assumed): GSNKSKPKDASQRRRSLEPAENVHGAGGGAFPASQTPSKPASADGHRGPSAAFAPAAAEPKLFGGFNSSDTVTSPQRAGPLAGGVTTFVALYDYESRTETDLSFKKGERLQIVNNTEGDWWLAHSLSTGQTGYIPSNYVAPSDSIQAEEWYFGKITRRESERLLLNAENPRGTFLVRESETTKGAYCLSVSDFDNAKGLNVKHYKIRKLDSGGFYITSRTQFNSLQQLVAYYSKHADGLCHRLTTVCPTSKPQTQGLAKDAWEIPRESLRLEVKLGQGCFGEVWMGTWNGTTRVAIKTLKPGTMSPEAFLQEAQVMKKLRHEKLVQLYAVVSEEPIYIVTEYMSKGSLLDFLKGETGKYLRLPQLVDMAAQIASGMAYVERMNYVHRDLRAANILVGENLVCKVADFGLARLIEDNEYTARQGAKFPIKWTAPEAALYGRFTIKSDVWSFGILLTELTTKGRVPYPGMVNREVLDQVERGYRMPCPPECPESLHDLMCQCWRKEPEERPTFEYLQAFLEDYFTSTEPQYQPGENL

[34] = biological target: T13, Proto-oncogene tyrosine-protein kinase Src; experiment: Inhibition of c-Src
[35] = biological target: T14, Serine/threonine-protein kinase PLK1 (Homo sapiens, UniProt P53350); experiment: inhibition of PLK1 at 10 uM
T14 sequence (P53350 whole entry): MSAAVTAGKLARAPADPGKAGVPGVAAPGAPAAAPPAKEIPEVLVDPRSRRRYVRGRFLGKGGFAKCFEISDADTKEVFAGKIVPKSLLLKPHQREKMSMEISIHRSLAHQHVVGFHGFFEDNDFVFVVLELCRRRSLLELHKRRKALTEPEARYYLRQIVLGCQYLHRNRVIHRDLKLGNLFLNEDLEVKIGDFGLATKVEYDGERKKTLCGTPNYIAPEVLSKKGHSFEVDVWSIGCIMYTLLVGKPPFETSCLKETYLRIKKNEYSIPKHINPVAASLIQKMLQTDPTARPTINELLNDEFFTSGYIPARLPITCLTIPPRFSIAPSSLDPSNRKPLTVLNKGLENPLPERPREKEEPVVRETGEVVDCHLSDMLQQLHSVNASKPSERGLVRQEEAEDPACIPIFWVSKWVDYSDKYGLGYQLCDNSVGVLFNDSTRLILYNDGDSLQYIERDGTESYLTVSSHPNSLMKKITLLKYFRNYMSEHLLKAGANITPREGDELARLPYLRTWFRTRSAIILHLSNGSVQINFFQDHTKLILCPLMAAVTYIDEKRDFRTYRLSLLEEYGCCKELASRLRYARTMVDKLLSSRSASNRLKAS

[36] = biological target: T11, Glycogen synthase kinase-3 beta; experiment: inhibition of GSK3-beta at 10 uM
[37] = biological target: RAF proto-oncogene serine/threonine-protein kinase (Homo sapiens, UniProt P04049); experiment: inhibition of RAF1 assessed as [33P]gamma-ATP incorporation into substrate at 10 uM after 40 mins by scintillation counting
[38] = biological target: T14, Serine/threonine-protein kinase PLK1; experiment: inhibition of PLK1
[39] = biological target: Receptor-type tyrosine-protein kinase FLT3 (Homo sapiens) (UniProt P36888); conditions: 10 uM
HS27 = experiment: Antiproliferative activity against human HS27 cells assessed as growth inhibition after 24 hrs by MTT assay; format: functional; conditions: HS27, 24 h
[40] = biological target: Aurora kinase A (Homo sapiens) (UniProt O14965); experiment: Inhibition of Aurora A kinase at 10 uM
[41] = biological target: T9, Tyrosine-protein kinase SYK; experiment: inhibition of SYK
[42] = biological target: T10, Mitogen-activated protein kinase 8; experiment: inhibition of JNK1a1; conditions: concentration not given here
[43] = biological target: T5, Macrophage-stimulating protein receptor; experiment: inhibition of RON at 10 uM
[44] = biological target: T12, Hepatocyte growth factor receptor; experiment: Inhibition of c-MET
[45] = biological target: Cyclin-dependent kinase 1/cyclin B (Homo sapiens) (UniProt P06493+P14635+Q8WWL7+O95067); experiment: Inhibition of CDK1/cyclin B at 10 uM; format: protein-complex assay
[46] = biological target: T15, Dual specificity mitogen-activated protein kinase kinase 1 (Homo sapiens, UniProt Q02750); experiment: inhibition of MEK1
T15 sequence (Q02750 whole entry): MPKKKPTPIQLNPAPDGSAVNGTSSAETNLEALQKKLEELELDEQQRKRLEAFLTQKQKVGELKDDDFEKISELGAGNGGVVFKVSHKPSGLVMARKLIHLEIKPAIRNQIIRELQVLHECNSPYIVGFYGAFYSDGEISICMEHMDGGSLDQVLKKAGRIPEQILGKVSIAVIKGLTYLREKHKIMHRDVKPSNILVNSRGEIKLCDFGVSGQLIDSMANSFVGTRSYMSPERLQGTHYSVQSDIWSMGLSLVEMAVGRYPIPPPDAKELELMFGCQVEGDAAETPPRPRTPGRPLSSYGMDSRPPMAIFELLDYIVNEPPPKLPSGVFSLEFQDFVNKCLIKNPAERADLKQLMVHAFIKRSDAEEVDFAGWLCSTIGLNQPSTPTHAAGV

[47] = biological target: Cyclin-dependent kinase 2/cyclin E (Homo sapiens) (UniProt P24864+P24941+O96020); experiment: Inhibition of CDK2/cyclin E at 10 uM; format: protein-complex assay
[48] = biological target: T15, Dual specificity mitogen-activated protein kinase kinase 1; experiment: inhibition of MEK1 at 10 uM

- IC50 [1]: 2.13 nM
- inhibition [2]: 0%
- inhibition [3]: 0%
- inhibition [4]: 13%
- IC50 [5]: 21.5 nM
- IC50 [6]: < 1 nM
- IC50 [7]: 277 nM
- IC50 [8]: < 1 nM
- IC50 [9]: 11400 nM
- inhibition [10]: 1.2%
- inhibition [11]: 0%
- inhibition [12]: 0%
- IC50 [13]: < 1 nM
- inhibition [14]: 0%
- inhibition [15]: 3.7%
- IC50 [16]: 1590 nM
- IC50 [17]: < 1 nM
- inhibition [18]: 1.5%
- IC50 [19]: > 20000 nM
- inhibition [20]: 0%
- inhibition [22]: 7.7%
- IC50 [23]: 2.73 nM
- inhibition [24]: 0.7%
- IC50 [25]: 3.2 nM
- IC50 [26]: < 1 nM
- inhibition [27]: 0%
- IC50 (Aurora kinase A): < 1 nM
- inhibition [28]: 97%
- inhibition [29]: 0.1%
- inhibition [30]: 6.6%
- IC50 [31]: 9.42 nM
- inhibition [32]: 13%
- inhibition [33]: 16%
- IC50 [34]: 4.79 nM
- inhibition [35]: 6.3%
- inhibition [36]: 1.4%
- inhibition [37]: 100%
- IC50 [38]: 167 nM
- inhibition [39]: 13%
- inhibition [40]: 0%
- IC50 [41]: < 1 nM
- inhibition [42]: 7.1%
- inhibition [43]: 0%
- IC50 [44]: 193 nM
- inhibition [45]: 0%
- IC50 [46]: 18.2 nM
- inhibition [47]: 0%
- inhibition [48]: 0%
SMILES: COc1ccc(Cn2ncc(NC(=O)c3cc(NC(=O)Nc4ccc(Cl)c(C(F)(F)F)c4)ccc3C)c2N)cc1
- GI50 [21]: 270 nM
- GI50 (HS27): > 30000 nM
